Active and inactive are the calls of the source.
Key:
[1] = system: Escherichia coli; test: Antibacterial activity against Escherichia coli at 100 ug/mL after 48 hrs by cup-plate method; type: functional
[2] = system: Escherichia coli; test: Antibacterial activity against Escherichia coli at 50 ug/mL after 48 hrs by cup-plate method; type: functional
[3] = system: Escherichia coli; test: Antibacterial activity against Escherichia coli at 25 ug/mL after 48 hrs by cup-plate method; type: functional; settings: for zone of inhibition at 25 µg/mL: read-out: IZ
[4] = system: Bacillus; test: Antibacterial activity against […] at 100 ug/mL after 48 hrs by cup-plate method; type: functional
[5] = system: Bacillus; test: Antibacterial activity against […] at 50 ug/mL after 48 hrs by cup-plate method; type: functional
[6] = system: Bacillus; test: Antibacterial activity against […] at 25 ug/mL after 48 hrs by cup-plate method; type: functional; settings: for zone of inhibition at 25 µg/mL: read-out: IZ
[7] = system: Aspergillus niger; test: Antifungal activity against Aspergillus niger at 100 ug/mL after 48 hrs by cup-plate method; type: functional
[8] = system: Aspergillus niger; test: Antifungal activity against Aspergillus niger at 50 ug/mL after 48 hrs by cup-plate method; type: functional
[9] = system: Aspergillus niger; test: Antifungal activity against Aspergillus niger at 25 ug/mL after 48 hrs by cup-plate method; type: functional; settings: for zone of inhibition at 25 µg/mL: read-out: IZ
[10] = system: Macrophomina phaseolina; test: Antifungal activity against Rhizoctonia bataticola at 100 ug/mL after 48 hrs by cup-plate method; type: functional
[11] = system: Macrophomina phaseolina; test: Antifungal activity against Rhizoctonia bataticola at 50 ug/mL after 48 hrs by cup-plate method; type: functional; settings: for zone of inhibition at 50 µg/mL: read-out: IZ
[12] = system: Macrophomina phaseolina; test: Antifungal activity against Rhizoctonia bataticola at 25 ug/mL after 48 hrs by cup-plate method; type: functional
[13] = Acute toxicity in ip dosed albino mouse after 24 hrs; type: organism-based; settings: in vivo
Summary of the method: (§1)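 Groups of six albino mice (20–25 g), fasted overnight, dosed once orally or intraperitoneally at 100 to 1000 mg kg^-1 body weight. Observed for 24 h for mortality and signs of acute toxicity (altered motor activity, tremors, convulsion, sedation, lacrimation). LD50 cut-off set at the highest dose tested, 1000 mg kg^-1.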

[14] = Acute toxicity in po dosed albino mouse after 24 hrs; type: organism-based; settings: in vivo; summary of the method: as §1
[15] = system: Rattus norvegicus; test: Gastrointestinal toxicity in Wistar rat assessed as ulcerogenic effect at 400 mg/kg, po administered twice at 2 hrs interval after 4 hrs; type: organism-based; parameters: dose 400 mg/kg, route oral; settings: in vivo
Summary of the method: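 Male Wistar rats fasted 36 h, then given 400 mg/kg orally twice, 2 h apart. Animals killed 4 h later and the stomach examined for lesions; ulcer index recorded.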

[16] = system: Mus musculus; test: Analgesic activity in albino mouse assessed as inhibition of acetic acid-induced writhing at 10 mg/kg, po; type: functional
Summary of the method: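 Acetic acid writhing test: 0.6% acetic acid at 0.1 ml/10 g given intraperitoneally to albino mice of both sexes (18–22 g). Compounds given orally at 10 mg/kg as a suspension in 5% carboxymethyl cellulose. Indomethacin 10 mg/kg was the reference under the same conditions.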

[17] = system: Rattus norvegicus; test: Antiinflammatory activity in Wistar rat assessed as inhibition of formalin-induced paw oedema volume at 100 mg/kg, po administered 30 mins before formalin challenge after 1 hr relative to control; type: functional
Summary of the method: (§2)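 Oral dosing at 100 mg/kg as a 2% CMC suspension, 30 min before injecting 3.5% formalin into the paw. Groups of six Wistar rats of either sex. Paw volume read by mercury-displacement plethysmograph at 0 h (right after formalin) and at 1, 2, 3, 4 and 5 h. Percent inhibition versus plain 2% CMC controls; SEM reported.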

[18] = system: Rattus norvegicus; test: Antiinflammatory activity in Wistar rat assessed as inhibition of formalin-induced paw oedema volume at 100 mg/kg, po administered 30 mins before formalin challenge after 2 hrs relative to control; type: functional; summary of the method: as §2
[19] = system: Rattus norvegicus; test: Antiinflammatory activity in Wistar rat assessed as inhibition of formalin-induced paw oedema volume at 100 mg/kg, po administered 30 mins before formalin challenge after 3 hrs relative to control; type: functional; summary of the method: as §2
[20] = system: Rattus norvegicus; test: Antiinflammatory activity in Wistar rat assessed as inhibition of formalin-induced paw oedema volume at 100 mg/kg, po administered 30 mins before formalin challenge after 4 hrs relative to control; type: functional; summary of the method: as §2
[21] = system: Rattus norvegicus; test: Antiinflammatory activity in Wistar rat assessed as inhibition of formalin-induced paw oedema volume at 100 mg/kg, po administered 30 mins before formalin challenge after 5 hrs relative to control; type: functional; summary of the method: as §2

| Compound | inhibition at 100 µg/mL [1] [%] | inhibition at 50 µg/mL [2] [%] | inhibition at 25 µg/mL [3] [%] | zone of inhibition at 25 µg/mL [3] [mm] | inhibition at 100 µg/mL [4] [%] | inhibition at 50 µg/mL [5] [%] | inhibition at 25 µg/mL [6] [%] | inhibition at 100 µg/mL [7] [%] | inhibition at 50 µg/mL [8] [%] | inhibition at 100 µg/mL [10] [%] | inhibition at 50 µg/mL [11] [%] | LD50 at 24 h [13] [mg/kg] | LD50 at 24 h [14] [mg/kg] | UI [15] | inhibition in vivo at 10 mg/kg [16] [%] | inhibition in vivo at 100 mg/kg [17] [%] | inhibition in vivo at 100 mg/kg [18] [%] | inhibition in vivo at 100 mg/kg [19] [%] | inhibition in vivo at 100 mg/kg [20] [%] | inhibition in vivo at 100 mg/kg [21] [%] | also measured |
| --- | --- | --- | --- | --- | --- | --- | --- | --- | --- | --- | --- | --- | --- | --- | --- | --- | --- | --- | --- | --- | --- |
| O=c1cc(CNc2ccc(F)cc2)c2cc(Cl)ccc2[nH]1 | 70 | 50 | 26 | 60 | 76 | 41 | 22 | 77 | 47 | 75 | 56 | > 700 | > 1000 | 58.57 | 7.99 | 9 | 12 | 46 | 59 | 77 | zone of inhibition at 25 µg/mL [6]: 52 mm; inhibition at 25 µg/mL [9]: 35%; zone of inhibition at 25 µg/mL [9]: 70 mm; inhibition at 25 µg/mL [12]: 44% |
| Cc1ccc2c(CNc3ccc(F)cc3)cc(=O)oc2c1 | 73 | 46 | 27 | 58 | 74 | 55 | 28 | 67 | 33 | 70 | 49 | > 800 | > 1000 | 64.93 | 3.96 | 62 | 37 | 54 | 67 | 83 | zone of inhibition at 25 µg/mL [6]: 60 mm; inhibition at 25 µg/mL [9]: 14%; zone of inhibition at 25 µg/mL [9]: 40 mm; inhibition at 25 µg/mL [12]: 26% |
| O=c1cc(CNc2ccc(F)cc2)c2c(ccc3ccccc32)o1 |  |  |  |  |  |  |  |  |  |  |  | > 800 | > 1000 | 64.93 | 10.5 | 63 | 35 | 53 | 60 | 77 |  |
| O=c1cc(COc2ccc(F)cc2)c2ccc3ccccc3c2o1 |  |  |  |  |  |  |  |  |  |  |  | > 800 | > 1000 | 61.8 | 23.2 | 46 | 30 | 45 | 66 | 75 |  |
| Cc1cccc2c(CNc3ccc(F)cc3)cc(=O)[nH]c12 |  |  |  |  |  |  |  |  |  |  |  | > 700 | > 1000 | 55.35 | 67 | 23 | 28 | 6 | 73 | 85 |  |
| Cc1ccc2oc(=O)cc(COc3ccc(F)cc3)c2c1 |  |  |  |  |  |  |  |  |  |  |  | > 700 | > 1000 | 57.29 | 72.7 | 40 | 36 | 48 | 64 | 76 |  |
| Cc1ccc2c(CNc3ccc(Cl)cc3)cc(=O)oc2c1 | 62 | 36 | 17 | 44 | 60 | 34 | 17 | 52 | 21 | 54 | 32 |  |  |  |  |  |  |  |  |  | zone of inhibition at 25 µg/mL [6]: 44 mm; Activity [9]: inactive; zone of inhibition at 50 µg/mL [11]: 84 mm; Activity [12]: inactive |
| O=c1cc(COc2ccc(Br)cc2)c2cc(Cl)ccc2[nH]1 | 50 | 30 |  |  | 58 | 25 |  | 62 | 36 | 55 | 32 |  |  |  |  |  |  |  |  |  | Activity [3]: inactive; Activity [6]: inactive; inhibition at 25 µg/mL [9]: 21%; zone of inhibition at 25 µg/mL [9]: 50 mm; zone of inhibition at 50 µg/mL [11]: 82 mm; Activity [12]: inactive |
| COC1=CC(=O)C[C@@H](C)[C@]12Oc1c(Cl)c(OC)cc(OC)c1C2=O [GRISEOFULVIN] | 100 | 100 | 100 |  | 100 | 100 | 100 | 100 | 100 | 100 | 100 |  |  |  |  |  |  |  |  |  | inhibition at 25 µg/mL [9]: 100%; inhibition at 25 µg/mL [12]: 100% |
| O=c1cc(CNc2ccc(F)cc2)c2ccc3ccccc3c2o1 |  |  |  |  |  |  |  |  |  |  |  | > 700 | > 1000 | 64.93 | 76.4 | 81 | 54 | 53 | 71 | 81 |  |
| O=c1cc(COc2ccc(F)cc2)c2ccccc2[nH]1 |  |  |  |  |  |  |  |  |  |  |  | > 800 | > 1000 | 60.71 | 15.8 | 35 | 23 | 52 | 63 | 77 |  |
| Cc1ccc2c(CNc3ccc(Br)cc3)cc(=O)oc2c1 | 64 | 35 | 13 | 38 | 63 | 37 | 21 | 55 | 23 | 59 | 35 |  |  |  |  |  |  |  |  |  | zone of inhibition at 25 µg/mL [6]: 50 mm; Activity [9]: inactive; zone of inhibition at 50 µg/mL [11]: 90 mm; Activity [12]: inactive |
